Measured values taken from ChEMBL document CHEMBL4477266, “Discovery of N-(benzyloxy)-1,3-diphenyl-1H-pyrazole-4-carboxamide derivatives as potential antiproliferative agents by inhibiting MEK” (Bioorg Med Chem, 2016).

How the values were obtained:
HeLa = assay: Antiproliferative activity against human HeLa cells after 48 hrs in presence of 10% FBS by MTT method; assay type: functional
Outline: (§1)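 Cells were grown to log phase in DMEM with 10% fetal bovine serum at 37 °C under humidified 5% CO₂. They were seeded at 10⁵ cells/well and left 24 h to reattach. Compounds were added at increasing concentrations with 10% FBS for 48 h. Values are the mean of three independent experiments, each run in triplicate.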

[1] = Antiproliferative activity against human 293T cells after 48 hrs in presence of 10% FBS by MTT method; assay type: cell-based; details: 293T (HEK-293T) cells; outline: as §1
MCF7 = assay: Antiproliferative activity against human MCF7 cells after 48 hrs in presence of 10% FBS by MTT method; assay type: functional; details: MCF7, 48 h; outline: as §1
A549 = assay: Antiproliferative activity against human A549 cells after 48 hrs in presence of 10% FBS by MTT method; assay type: functional; details: A549, 48 h; outline: as §1
[2] = molecular target: T1, Dual specificity mitogen-activated protein kinase kinase 1 (Homo sapiens, UniProt Q02750); assay: Inhibition of MEK1 in […] human A549 cells assessed as reduction in ERK1/2 phosphorylation by ELISA; assay type: cell-based
Target sequence in this assay (Q02750 whole entry, looked up, change not shown): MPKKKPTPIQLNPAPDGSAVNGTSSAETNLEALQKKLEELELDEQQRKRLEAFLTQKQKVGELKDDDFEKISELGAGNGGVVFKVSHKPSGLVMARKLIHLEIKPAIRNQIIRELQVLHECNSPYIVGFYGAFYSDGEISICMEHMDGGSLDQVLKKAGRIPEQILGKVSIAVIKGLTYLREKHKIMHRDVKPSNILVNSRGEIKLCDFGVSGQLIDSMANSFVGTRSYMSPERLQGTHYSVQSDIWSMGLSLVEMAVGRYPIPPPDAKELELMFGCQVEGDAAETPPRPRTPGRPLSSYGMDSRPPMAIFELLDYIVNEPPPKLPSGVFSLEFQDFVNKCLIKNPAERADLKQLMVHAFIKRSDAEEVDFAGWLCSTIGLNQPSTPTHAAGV

[3] = molecular target: T1, Dual specificity mitogen-activated protein kinase kinase 1; assay: Inhibition of recombinant full length human N-terminal GST-tagged C-terminal His6-tagged MEK1 expressed in Escherichia coli using myelin basic protein as substrate in presence of activated BRAF and ERK2 by ELISA
Target sequence in this assay (Q02750 whole entry): as the sequence (Q02750 whole entry, looked up, change not shown) above

Focal adhesion kinase 1 = Focal adhesion kinase 1 (Homo sapiens, UniProt Q05397); assay: Inhibition of FAK in human MCF7 cells; assay type: cell-based
Aurora kinase A = molecular target: T2, Aurora kinase A (Homo sapiens, UniProt O14965); assay: Inhibition of Aurora A (unknown origin)
T2 sequence (O14965 whole entry): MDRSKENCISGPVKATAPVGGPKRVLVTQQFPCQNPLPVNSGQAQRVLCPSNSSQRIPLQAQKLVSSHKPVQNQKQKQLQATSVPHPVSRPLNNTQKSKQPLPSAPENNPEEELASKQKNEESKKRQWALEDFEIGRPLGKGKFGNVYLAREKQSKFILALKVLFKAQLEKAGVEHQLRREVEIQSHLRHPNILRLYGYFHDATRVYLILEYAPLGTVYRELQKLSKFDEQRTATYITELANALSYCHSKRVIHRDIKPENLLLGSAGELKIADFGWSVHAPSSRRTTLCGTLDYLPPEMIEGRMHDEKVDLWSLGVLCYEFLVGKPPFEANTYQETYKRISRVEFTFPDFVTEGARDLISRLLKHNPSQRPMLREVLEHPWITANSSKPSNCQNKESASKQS

[4] = molecular target: Vascular endothelial growth factor receptor 2 (Homo sapiens, UniProt P35968); assay: Inhibition of VEGFR2 (unknown origin)
[5] = molecular target: Epidermal growth factor receptor (Homo sapiens, UniProt P00533); assay: Inhibition of EGFR (unknown origin)
[6] = molecular target: Receptor tyrosine-protein kinase erbB-2 (Homo sapiens, UniProt P04626); assay: Inhibition of HER2 (unknown origin)
Receptor tyrosine-protein kinase erbB-2, sequence (P04626 whole entry): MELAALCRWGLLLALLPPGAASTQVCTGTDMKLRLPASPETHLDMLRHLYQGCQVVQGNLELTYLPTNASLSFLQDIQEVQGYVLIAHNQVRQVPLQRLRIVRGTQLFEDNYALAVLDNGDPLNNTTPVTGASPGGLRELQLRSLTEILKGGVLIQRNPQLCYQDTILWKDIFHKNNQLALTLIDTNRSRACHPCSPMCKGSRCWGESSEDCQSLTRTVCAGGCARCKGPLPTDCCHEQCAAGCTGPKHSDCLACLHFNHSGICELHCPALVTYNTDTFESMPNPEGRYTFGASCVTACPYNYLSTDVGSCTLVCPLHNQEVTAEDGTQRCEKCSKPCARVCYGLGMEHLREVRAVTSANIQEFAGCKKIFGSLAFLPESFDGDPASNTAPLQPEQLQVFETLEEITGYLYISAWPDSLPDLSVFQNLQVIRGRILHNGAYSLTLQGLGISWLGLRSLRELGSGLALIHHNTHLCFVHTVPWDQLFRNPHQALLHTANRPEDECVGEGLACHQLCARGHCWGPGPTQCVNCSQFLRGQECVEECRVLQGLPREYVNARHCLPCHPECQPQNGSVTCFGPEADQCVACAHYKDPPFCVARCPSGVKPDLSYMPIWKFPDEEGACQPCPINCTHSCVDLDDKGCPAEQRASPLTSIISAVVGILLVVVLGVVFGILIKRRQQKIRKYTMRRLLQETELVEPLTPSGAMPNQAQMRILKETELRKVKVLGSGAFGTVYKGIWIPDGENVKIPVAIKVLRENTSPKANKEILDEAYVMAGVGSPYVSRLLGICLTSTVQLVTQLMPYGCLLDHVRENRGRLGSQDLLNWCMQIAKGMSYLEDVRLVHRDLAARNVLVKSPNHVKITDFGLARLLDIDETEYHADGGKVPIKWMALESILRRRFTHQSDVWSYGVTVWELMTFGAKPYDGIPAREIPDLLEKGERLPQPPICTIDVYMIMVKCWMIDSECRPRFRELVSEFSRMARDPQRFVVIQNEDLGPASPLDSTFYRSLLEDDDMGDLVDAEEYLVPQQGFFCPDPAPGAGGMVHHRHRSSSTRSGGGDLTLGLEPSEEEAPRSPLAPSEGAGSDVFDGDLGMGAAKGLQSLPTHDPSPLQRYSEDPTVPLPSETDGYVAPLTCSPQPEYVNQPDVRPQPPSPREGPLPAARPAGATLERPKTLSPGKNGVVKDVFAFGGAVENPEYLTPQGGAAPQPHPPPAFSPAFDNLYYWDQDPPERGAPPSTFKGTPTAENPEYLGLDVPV

Focal adhesion kinase 1, sequence (Q05397 whole entry): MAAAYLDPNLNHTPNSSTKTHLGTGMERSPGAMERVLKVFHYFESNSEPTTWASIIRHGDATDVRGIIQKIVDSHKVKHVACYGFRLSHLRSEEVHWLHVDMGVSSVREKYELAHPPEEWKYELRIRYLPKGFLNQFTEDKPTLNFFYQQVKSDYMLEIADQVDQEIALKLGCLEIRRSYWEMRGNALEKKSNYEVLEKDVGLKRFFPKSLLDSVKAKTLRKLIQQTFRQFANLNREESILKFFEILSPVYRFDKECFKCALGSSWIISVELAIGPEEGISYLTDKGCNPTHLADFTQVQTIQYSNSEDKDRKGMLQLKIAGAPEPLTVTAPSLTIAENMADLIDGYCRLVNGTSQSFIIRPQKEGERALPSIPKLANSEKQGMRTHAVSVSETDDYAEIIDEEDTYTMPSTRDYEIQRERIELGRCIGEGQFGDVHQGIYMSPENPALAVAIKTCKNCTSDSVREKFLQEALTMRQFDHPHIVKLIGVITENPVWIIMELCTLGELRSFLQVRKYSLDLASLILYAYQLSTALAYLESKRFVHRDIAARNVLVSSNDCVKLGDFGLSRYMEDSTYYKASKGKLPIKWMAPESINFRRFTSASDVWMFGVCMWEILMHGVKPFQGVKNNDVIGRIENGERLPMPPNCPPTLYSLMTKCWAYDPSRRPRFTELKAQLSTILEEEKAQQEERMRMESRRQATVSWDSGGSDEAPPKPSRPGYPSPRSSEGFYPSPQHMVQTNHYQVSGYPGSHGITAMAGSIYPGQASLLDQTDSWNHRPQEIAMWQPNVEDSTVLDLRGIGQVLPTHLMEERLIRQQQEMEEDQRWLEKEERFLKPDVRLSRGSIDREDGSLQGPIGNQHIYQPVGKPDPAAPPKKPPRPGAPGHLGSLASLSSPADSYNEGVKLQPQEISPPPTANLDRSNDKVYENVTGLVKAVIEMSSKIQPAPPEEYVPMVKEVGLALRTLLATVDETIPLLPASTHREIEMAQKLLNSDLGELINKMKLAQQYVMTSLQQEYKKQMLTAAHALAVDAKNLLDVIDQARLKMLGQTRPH
Epidermal growth factor receptor, sequence (P00533 whole entry): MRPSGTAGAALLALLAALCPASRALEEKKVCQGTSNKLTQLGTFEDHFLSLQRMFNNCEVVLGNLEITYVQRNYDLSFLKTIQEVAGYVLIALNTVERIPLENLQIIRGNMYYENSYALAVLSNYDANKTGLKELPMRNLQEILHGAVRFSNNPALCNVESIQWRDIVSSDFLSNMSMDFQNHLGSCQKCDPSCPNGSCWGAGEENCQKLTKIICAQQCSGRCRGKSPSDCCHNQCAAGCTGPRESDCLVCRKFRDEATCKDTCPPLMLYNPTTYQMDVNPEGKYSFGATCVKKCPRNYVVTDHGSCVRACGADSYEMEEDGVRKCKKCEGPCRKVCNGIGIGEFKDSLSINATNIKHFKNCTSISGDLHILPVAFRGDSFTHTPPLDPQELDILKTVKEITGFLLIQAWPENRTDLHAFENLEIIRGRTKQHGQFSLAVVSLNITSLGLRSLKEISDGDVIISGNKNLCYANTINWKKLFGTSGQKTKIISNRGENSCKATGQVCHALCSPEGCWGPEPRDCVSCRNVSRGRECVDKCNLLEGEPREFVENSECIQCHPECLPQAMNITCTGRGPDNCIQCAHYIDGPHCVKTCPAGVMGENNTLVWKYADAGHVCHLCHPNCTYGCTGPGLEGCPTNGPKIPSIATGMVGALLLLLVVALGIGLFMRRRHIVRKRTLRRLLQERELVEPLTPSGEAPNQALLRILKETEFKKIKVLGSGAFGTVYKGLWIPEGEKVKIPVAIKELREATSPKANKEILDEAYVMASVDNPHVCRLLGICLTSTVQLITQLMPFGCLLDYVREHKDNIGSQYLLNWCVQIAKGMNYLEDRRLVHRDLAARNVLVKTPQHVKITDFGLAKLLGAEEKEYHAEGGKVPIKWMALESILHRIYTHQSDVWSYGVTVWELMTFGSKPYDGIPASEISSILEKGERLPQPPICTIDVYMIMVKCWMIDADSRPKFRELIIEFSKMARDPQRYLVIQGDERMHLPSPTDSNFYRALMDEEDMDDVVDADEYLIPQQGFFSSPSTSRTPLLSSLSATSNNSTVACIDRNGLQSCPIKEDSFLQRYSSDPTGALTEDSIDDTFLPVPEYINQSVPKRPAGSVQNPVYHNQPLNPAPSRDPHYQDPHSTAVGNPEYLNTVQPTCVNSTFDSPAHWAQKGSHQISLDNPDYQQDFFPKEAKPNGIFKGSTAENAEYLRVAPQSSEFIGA

Row | Compound | GI50 (HeLa) [µM] | CC50 at 48 h [1] [µM] | GI50 (MCF7) [µM] | GI50 (A549) [µM] | IC50 [2] [µM] | IC50 [3] [µM] | IC50 (Focal adhesion kinase 1) [µM] | IC50 (Aurora kinase A) [µM] | IC50 [4] [µM] | IC50 [5] [µM] | IC50 [6] [µM]
1 | O=C(NOCc1ccccc1F)c1cn(-c2ccc(Cl)cc2)nc1-c1ccccc1 | 4.17 | 126 | 15.1 | 12.1 |  |  |  |  |  |  | 
2 | Cc1ccc(-n2cc(C(=O)NOCc3ccc(Cl)cc3Cl)c(-c3ccccc3)n2)cc1 | 2.04 | 39.6 | 2.31 | 1.08 |  |  |  |  |  |  | 
3 | Cc1ccc(-n2cc(C(=O)NOCc3ccccc3)c(-c3ccccc3)n2)cc1 | 6.69 | 40.8 | 1.87 | 1.14 |  |  |  |  |  |  | 
4 | O=C(NOCc1ccccc1F)c1cn(-c2ccccc2)nc1-c1ccccc1 | 11.8 | 75.7 | 16.1 | 5.94 |  |  |  |  |  |  | 
5 | O=C(NOCc1ccccc1)c1cn(-c2ccccc2)nc1-c1ccccc1 | 8.83 | 122 | 13.4 | 5 |  |  |  |  |  |  | 
6 | COc1ccc(-n2cc(C(=O)NOCc3ccccc3)c(-c3ccccc3)n2)cc1 | 2.64 | 201 | 2.77 | 1.94 |  |  |  |  |  |  | 
7 | O=C(NOCc1ccc(Cl)cc1Cl)c1cn(-c2ccc(Cl)cc2)nc1-c1ccccc1 | 5.16 | 46.3 | 16.2 | 13.1 |  |  |  |  |  |  | 
8 | COc1ccc(-n2cc(C(=O)NOCc3ccccc3F)c(-c3ccccc3)n2)cc1 | 2.9 | 24.6 | 6 | 2.16 |  |  |  |  |  |  | 
9 | O=C(NOCc1ccc(Cl)cc1Cl)c1cn(-c2ccccc2)nc1-c1ccccc1 | 5.1 | 40.2 | 9.66 | 7.35 |  |  |  |  |  |  | 
10 | O=C(NOCc1ccccc1Cl)c1cn(-c2ccc(F)cc2)nc1-c1ccccc1 | 36.4 | 44.7 | 11.4 | 8.33 |  |  |  |  |  |  | 
11 | O=C(NOCc1ccccc1Cl)c1cn(-c2ccccc2)nc1-c1ccccc1 | 17.8 | 82 | 7.41 | 10.3 |  |  |  |  |  |  | 
12 | Cc1ccc(-n2cc(C(=O)NOCc3ccccc3F)c(-c3ccccc3)n2)cc1 | 1.18 | 20.6 | 2.11 | 0.26 | 0.61 | 0.091 | 15.6 | 8.3 | > 25 | > 25 | > 25
13 | O=C(NOCc1ccc(Cl)cc1Cl)c1cn(-c2ccc(F)cc2)nc1-c1ccccc1 | 7.35 | 45 | 25.3 | 14 |  |  |  |  |  |  | 
14 | O=C(NOCc1ccccc1)c1cn(-c2ccc(F)cc2)nc1-c1ccccc1 | 6.11 | 217 | 15.3 | 10.4 |  |  |  |  |  |  | 
15 | COc1ccc(-n2cc(C(=O)NOCc3ccc(Cl)cc3Cl)c(-c3ccccc3)n2)cc1 | 5.75 | 545 | 2.57 | 3.83 |  |  |  |  |  |  | 
16 | COc1ccc(-n2cc(C(=O)NOCc3ccccc3Cl)c(-c3ccccc3)n2)cc1 | 3.48 | 586 | 3.73 | 2.45 |  |  |  |  |  |  | 
17 | O=C(NOCc1ccccc1F)c1cn(-c2ccc(F)cc2)nc1-c1ccccc1 | 10.3 | 147 | 12 | 17.5 |  |  |  |  |  |  | 
18 | Cc1ccc(-n2cc(C(=O)NOCc3ccccc3Cl)c(-c3ccccc3)n2)cc1 | 4.68 | 38.7 | 2.64 | 0.38 |  |  |  |  |  |  | 
19 | O=C(NOCc1ccccc1Cl)c1cn(-c2ccc(Cl)cc2)nc1-c1ccccc1 | 8.85 | 129 | 16.1 | 15.5 |  |  |  |  |  |  | 
20 | O=C(NOCc1ccccc1)c1cn(-c2ccc(Cl)cc2)nc1-c1ccccc1 | 8.35 | 51.9 | 10.8 | 13 |  |  |  |  |  |  | 
21 | COc1cc2ncnc(Nc3ccc(F)c(Cl)c3)c2cc1OCCCN1CCOCC1 [GEFITINIB] |  |  |  | 2.86 |  |  |  |  |  |  | 
